The record followed here is ChEMBL document CHEMBL3352107, “Development of radamide analogs as Grp94 inhibitors” (Bioorg Med Chem, 2014).

Test [1] concerns the target Endoplasmin (Homo sapiens) (UniProt P14625). Put plainly: Inhibition of recombinant Grp94 (unknown origin) assessed as tracer bound at 25 uM after 24 hrs by fluorescence polarization assay relative to control. Set-up: scale not given: the % may be the effect or the level left. In outline: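 Single-point screen at 25 μM. Recombinant cGrp94 (10 nM) and FITC-geldanamycin tracer (6 nM) incubated 24 h at 4°C with rocking in HEPES pH 7.3 buffer containing molybdate, DTT, NP-40 and BGG (1% DMSO). Polarization read at 485/528 nm. Percent tracer bound scaled between DMSO mP (100%) and free tracer mP (0%). Geldanamycin 50 nM was the positive control. Triplicate.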

The target is the same in test [2]. Put plainly: Inhibition of recombinant Grp94 (unknown origin) assessed as tracer bound at 25 uM after 24 hrs by fluorescence polarization assay relative to HSP90alpha (unknown origin). In outline: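 Compounds at 25 μM incubated 24 h with either cGrp94 or Hsp90α plus FITC-geldanamycin tracer (1% DMSO) to compare the two isoforms. Fluorescence polarization gave percent tracer bound, with DMSO as 100% and free tracer as 0%. Geldanamycin 50 nM was the positive control. Triplicate.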

Chain of Endoplasmin (Homo sapiens) (P14625 whole entry): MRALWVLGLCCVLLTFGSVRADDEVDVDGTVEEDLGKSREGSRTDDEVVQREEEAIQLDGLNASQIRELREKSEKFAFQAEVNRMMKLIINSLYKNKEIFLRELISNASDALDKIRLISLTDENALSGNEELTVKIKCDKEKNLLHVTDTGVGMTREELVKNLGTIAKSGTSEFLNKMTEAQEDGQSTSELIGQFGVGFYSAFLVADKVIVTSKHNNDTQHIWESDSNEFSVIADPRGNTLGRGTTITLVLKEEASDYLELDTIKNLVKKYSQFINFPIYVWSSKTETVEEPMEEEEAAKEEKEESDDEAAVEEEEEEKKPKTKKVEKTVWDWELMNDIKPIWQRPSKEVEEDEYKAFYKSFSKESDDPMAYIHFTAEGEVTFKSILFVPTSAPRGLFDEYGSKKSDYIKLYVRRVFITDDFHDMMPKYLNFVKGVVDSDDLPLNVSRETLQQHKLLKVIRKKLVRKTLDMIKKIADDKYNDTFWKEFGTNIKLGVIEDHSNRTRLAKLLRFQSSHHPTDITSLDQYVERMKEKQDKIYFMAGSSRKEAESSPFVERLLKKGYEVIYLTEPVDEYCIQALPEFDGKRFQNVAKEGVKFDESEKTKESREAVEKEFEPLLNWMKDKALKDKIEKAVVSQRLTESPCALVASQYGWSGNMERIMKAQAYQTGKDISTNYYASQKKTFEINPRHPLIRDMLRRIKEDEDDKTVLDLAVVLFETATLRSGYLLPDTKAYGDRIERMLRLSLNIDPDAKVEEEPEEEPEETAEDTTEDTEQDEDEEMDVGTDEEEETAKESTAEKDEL

For `COC(=O)c1c(O)cc(O)c(Cl)c1CCC(=O)NNc1ccccc1`, the Activity in test [1] was found to be 26.3%.
Still for that read-out and setting: then `COC(=O)c1c(O)cc(O)c(Cl)c1CCC(=O)N(O)c1ccccc1`, with 2.5%; and `COC(=O)c1c(O)cc(O)c(Cl)c1CCC(=O)NCc1ccccc1`, with 65.8%.
In the case of `COC(=O)c1c(O)cc(O)c(Cl)c1CCC(=O)Nc1cccc(F)c1`, the Activity in test [1] amounted to 11%.
On to `COC(=O)c1c(O)cc(O)c(Cl)c1CCC(=O)Nc1ccc(C#N)cc1`, for which the Activity in test [1] came out at 5.4%.
On the same count and under the same terms, then `COC(=O)c1c(O)cc(O)c(Cl)c1CCC(=O)Nc1ccccc1I`, with 7.9%; and `COC(=O)c1c(O)cc(O)c(Cl)c1CCC(=O)Nc1ccc(Br)cc1Br`, with 50.7%; and `COC(=O)c1c(O)cc(O)c(Cl)c1CCC(=O)Nc1ccccc1Br`, with 6.1%.
Still for that read-out and setting: then `C#Cc1ccc(NC(=O)CCc2c(Cl)c(O)cc(O)c2C(=O)OC)cc1`, with 12.7%; and `COC(=O)c1c(O)cc(O)c(Cl)c1CCC(=O)Nc1ccccc1F`, with 16.3%; and `COC(=O)c1c(O)cc(O)c(Cl)c1CCC(=O)Nc1ccc(Br)cn1`, with 0.1%.
The same measure, in the same setting: then `COC(=O)c1c(O)cc(O)c(Cl)c1CCC(=O)Nc1ccc(C)cc1`, with 18.7%.
Turning to `COC(=O)c1c(O)cc(O)c(Cl)c1CCC(=O)Nc1ccc(Br)cc1`, in test [2], the Ratio came out at 27. In addition, the Activity in test [1] turned out to be 2.1%.
For `COC(=O)c1c(O)cc(O)c(Cl)c1CCC(=O)Nc1cccc(Cl)n1`, the Activity in test [1] was found to be 1.4%.
On to `COC(=O)c1c(O)cc(O)c(Cl)c1CCC(=O)Nc1ccccc1OC`, for which the Activity in test [1] was determined as 16.1%.
The same measure, in the same setting: in the case of `CCN(C(=O)CCc1c(Cl)c(O)cc(O)c1C(=O)OC)c1ccccc1` it was 18.6%.
With `COC(=O)c1c(O)cc(O)c(Cl)c1CCC(=O)Nc1ccccc1Cl`, the Ratio in test [2] was 8. Also, the Activity in test [1] was 0.1%.
`COC(=O)c1c(O)cc(O)c(Cl)c1CCC(=O)Nc1cccc(NC(C)=O)c1`: the Activity in test [1] is 8.3%.
For `COC(=O)c1c(O)cc(O)c(Cl)c1CCC(=O)Nc1cncnc1`, in test [1], the Activity is 11.6%.
On to `COC(=O)c1c(O)cc(O)c(Cl)c1CCC(=O)Nc1cccc(OC)c1`, for which the Activity in test [1] was determined as 27.4%.
Turning to `COC(=O)c1c(O)cc(O)c(Cl)c1CCC(=O)Nc1cccnc1`, the Activity in test [1] is 14.9%.
With `COC(=O)c1c(O)cc(O)c(Cl)c1CCC(=O)Nc1ccc(N)cc1`, in test [1], the Activity is 15.7%.
Same read-out and setting: then `COC(=O)c1c(O)cc(O)c(Cl)c1CCC(=O)Nc1nncs1`, with 8.7%.
With `COC(=O)c1c(O)cc(O)c(Cl)c1CCC(=O)NCCc1ccccc1`, the Activity in test [1] amounted to 33%.
As for `COC(=O)c1c(O)cc(O)c(Cl)c1CCC(=O)Nc1cc(Cl)cc(Cl)c1`, in test [1], the Activity worked out at 15.6%.
The same measure, in the same setting: then `COC(=O)c1c(O)cc(O)c(Cl)c1CCC(=O)Nc1ncccc1Cl`, with 9.8%.
On the same count and under the same terms, then `COC(=O)c1c(O)cc(O)c(Cl)c1CCC(=O)Nc1cccc(Cl)c1Br`, with 24.9%; and `COC(=O)c1c(O)cc(O)c(Cl)c1CCC(=O)Nc1ncccn1`, with 16.7%.
On the same count and under the same terms, then `COC(=O)c1c(O)cc(O)c(Cl)c1CCC(=O)Nc1cccc(O)c1`, with 3.5%.
`COC(=O)c1c(O)cc(O)c(Cl)c1CCC(=O)Nc1ncc(Cl)s1`: the Activity in test [1] is 22.4%.
On the same count and under the same terms, then `COC(=O)c1c(O)cc(O)c(Cl)c1CCC(=O)Nc1ccc(C(C)C)cc1`, with 59%; and `COC(=O)c1c(O)cc(O)c(Cl)c1CCC(=O)NC1CCCCC1`, with 26.1%; and `COC(=O)c1c(O)cc(O)c(Cl)c1CCC(=O)Nc1ccccc1N`, with 20.5%.
Still for that read-out and setting: then `COC(=O)c1c(O)cc(O)c(Cl)c1CCC(=O)Nc1ccc(Br)c(Cl)c1`, with 71.4%; and `COC(=O)c1c(O)cc(O)c(Cl)c1CCC(=O)N1CCc2ccccc21`, with 23%.
Still for that read-out and setting: then `COC(=O)c1c(O)cc(O)c(Cl)c1CCC(=O)Nc1ncccc1Br`, with 0.2%.
For the molecule `COC(=O)c1c(O)cc(O)c(Cl)c1CCC(=O)Nc1cccc(N)c1`, in test [1], the Activity worked out at 17.4%.
In the case of `COC(=O)c1c(O)cc(O)c(Cl)c1CCC(=O)Nc1cccc(-c2ccccc2)c1`, in test [1], the Activity was 46.8%.
For the molecule `COC(=O)c1c(O)cc(O)c(Cl)c1CCC(=O)Nc1nnc(Br)s1`, in test [1], the Activity was determined as 5.1%.
Consider `COC(=O)c1c(O)cc(O)c(Cl)c1CCC(=O)Nc1cccnn1`, for which the Activity in test [1] is 12.2%.
The same measure, in the same setting: in the case of `COC(=O)c1c(O)cc(O)c(Cl)c1CCC(=O)Nc1ccc(O)cc1` it was 6.5%.
Same read-out and setting: in the case of `COC(=O)c1c(O)cc(O)c(Cl)c1CCC(=O)Nc1cccc(Br)c1` it was 9.3%.
Same read-out and setting: then `COC(=O)c1c(O)cc(O)c(Cl)c1CCC(=O)Nc1ccccc1C`, with 3.4%; and `COC(=O)c1c(O)cc(O)c(Cl)c1CCC(=O)Nc1cnccn1`, with 16.6%.
With `COC(=O)c1c(O)cc(O)c(Cl)c1CCC(=O)Nc1ccccc1C(F)(F)F`, the Activity in test [1] is 13.4%.
For the molecule `COC(=O)c1c(O)cc(O)c(Cl)c1CCC(=O)Nc1ncc(Br)s1`, the Activity in test [1] came to 27.7%.
For `COC(=O)c1c(O)cc(O)c(Cl)c1CCC(=O)Nc1cccc(C(F)(F)F)c1`, the Activity in test [1] turned out to be 39.4%.
Regarding `COC(=O)c1c(O)cc(O)c(Cl)c1CCC(=O)Nc1ccc(-c2ccccc2)cc1`, the Activity in test [1] came out at 85%.
The same measure, in the same setting: then `COC(=O)c1c(O)cc(O)c(Cl)c1CCC(=O)Nc1ncns1`, with 10.2%; and `COC(=O)c1c(O)cc(O)c(Cl)c1CCC(=O)Nc1ccncc1`, with 34.9%.
Turning to `COC(=O)c1c(O)cc(O)c(Cl)c1CCC(=O)Nc1cccc(Cl)c1`, in test [2], the Ratio was determined as 25. For the same molecule, the Activity in test [1] came out at 0.1%.
For `COC(=O)c1c(O)cc(O)c(Cl)c1CCC(=O)Nc1ccccc1O`, the Activity in test [1] came to 18%.
In the case of `COC(=O)c1c(O)cc(O)c(Cl)c1CCC(=O)Nc1ccc(C(F)(F)F)cc1`, the Activity in test [1] came out at 34.5%.
With `COC(=O)c1c(O)cc(O)c(Cl)c1CCC(=O)N(C)c1ccccc1`, the Activity in test [1] was 16.7%.
Take `COC(=O)c1c(O)cc(O)c(Cl)c1CCC(=O)Nc1ccccc1`: the Activity in test [1] was 19.8%.
As for `COC(=O)c1c(O)cc(O)c(Cl)c1CCC(=O)Nc1ccc(OC)cc1`, the Activity in test [1] amounted to 19.8%.
On to `COC(=O)c1c(O)cc(O)c(Cl)c1CCC(=O)Nc1ccc(I)cc1`, for which the Activity in test [1] amounted to 29.8%.
Same read-out and setting: then `COC(=O)c1c(O)cc(O)c(Cl)c1CCC(=O)N(c1ccccc1)C(C)C`, with 30.2%.
Same read-out and setting: then `COC(=O)c1c(O)cc(O)c(Cl)c1CCC(=O)Nc1cc(Cl)ccn1`, with 7.7%; and `COC(=O)c1c(O)cc(O)c(Cl)c1CCC(=O)Nc1ccc(Cl)cc1`, with 15.7%; and `COC(=O)c1c(O)cc(O)c(Cl)c1CCC(=O)Nc1cnncn1`, with 19.5%.
Take `COC(=O)c1c(O)cc(O)c(Cl)c1CCC(=O)Nc1ccc(F)cc1`: in test [1], the Activity came to 10.9%.
